{"source": "paper PMC8178987", "about": "(Chemical Science, 2020)", "format_in_all_cases": "binding", "key": {"gpPorA": {"test_system": "gpPorA", "experiment": "Single-channel recording of peptide interaction/translocation with gpPorA", "conditions": "for discrimination of R4 and R9 in competitive blocking: R4 10 µM, cis and R9 100 nM, 150 mM KCl"}, "pPorA-C24": {"test_system": "pPorA-C24", "conditions": "subconductance pores; R6 1 µM cis; R9 0.5 µM; 150 mM KCl, pH 7.4"}, "pPorA-A24": {"test_system": "pPorA-A24", "experiment": "Single-channel recording of peptide interaction with pPorA-A24", "how_it_was_run": "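Single pores in planar lipid bilayers formed on an aperture prepainted with hexadecane in n-pentane (5 mg mL−1). Test peptide added to the cis side in 0.15 M KCl, 10 mM HEPES, pH 7.4, recorded at −5 and −20 mV. Current was digitally filtered at 4 and 7 kHz with an 8-pole Bessel filter. τoff came from dwell-time histograms.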"}, "pPorA-K24": {"test_system": "pPorA-K24", "experiment": "Single-channel recording of peptide interaction with pPorA-K24", "conditions": "for ion current blockages: cis, 0.15 M KCl, pH 7.4"}, "[1]": {"conditions": "0.5 μM, cis, negative voltages, 0.15 M KCl, pH 7.4"}, "[2]": {"conditions": "0.5 μM, trans, +10 mV to +35 mV, 0.15 M KCl, pH 7.4"}}, "data": [{"substance": "tetraarginine [R4]", "values": [{"measurement": "binding to pore", "setting": "gpPorA; 10 μM, cis/trans, 0.15 M KCl, pH 7.4", "value": "weak electrostatic binding"}, {"measurement": "frequency of the blockage events", "setting": "gpPorA; 10 μM, cis, negative voltages to −75 mV, 0.15 M KCl, pH 7.4", "value": "increased with the voltage"}, {"measurement": "ion current blockages", "setting": "gpPorA; 10 μM, cis, positive voltages, 0.15 M KCl, pH 7.4", "value": "No peptide-induced ion current blockages were detected"}, {"measurement": "ion current blockages", "setting": "gpPorA; 10 μM, cis, −25 mV, 0.15 M KCl, pH 7.4", "value": "occasional ion current blockages"}, {"measurement": "τoff (mean dwell time of blocking)", "setting": "gpPorA; 10 μM, cis, −75 mV, 0.15 M KCl, 10 mM HEPES, pH 7.4, n = 3", "value": "165 ± 15", "unit": "μs"}, {"measurement": "ion current blockages", "setting": "gpPorA; 10 μM, trans, higher positive voltages, 0.15 M KCl, pH 7.4", "value": "short, less frequent blockage events"}, {"measurement": "discrimination of R4 and R9 in competitive blocking", "setting": "gpPorA; cis, −20 mV and −25 mV, pH 7.4", "value": "discriminated based on τoff"}]}, {"substance": "hexaarginine [R6]", "values": [{"measurement": "blockage events", "setting": "gpPorA; 0.5 μM, cis, above −25 mV, 0.15 M KCl, pH 7.4", "value": "not resolved accurately"}, {"measurement": "blockage events", "setting": "gpPorA; 0.5 μM, cis, higher positive voltages, 0.15 M KCl, pH 7.4", "value": "no blockage events were observed"}, {"measurement": "ion current blockage (block)", "setting": "gpPorA; [1]", "value": 100, "unit": "%"}, {"measurement": "frequency of blockage events", "setting": "gpPorA; 0.5 μM, cis, −5 mV to −25 mV, 0.15 M KCl, pH 7.4", "value": "decreased with an increase in the voltage"}, {"measurement": "ion current blockages", "setting": "gpPorA; 0.5 μM, trans, 0.15 M KCl, pH 7.4", "value": "time-resolved ion current blockages"}, {"measurement": "asymmetry in peptide binding/translocation between cis and trans sides", "setting": "gpPorA; 0.5 μM, 0.15 M KCl, pH 7.4", "value": "no significant asymmetry"}, {"measurement": "Kd", "setting": "gpPorA; read-out: KDcis, cis, −10 mV, 0.15 M KCl, pH 7.4", "value": 5.19, "unit": "µM"}, {"measurement": "ion current blockages", "setting": "pPorA-C24", "value": "combination of strong and weak ion current blockages"}]}, {"substance": "nonaarginine [R9]", "values": [{"measurement": "ion current blockages", "setting": "gpPorA; 0.5 μM, cis, above +40 mV, 0.15 M KCl, pH 7.4", "value": "less frequent ion current blockages"}, {"measurement": "frequency of ion current blockages", "setting": "gpPorA; 0.5 μM, cis, above −40 mV, 0.15 M KCl, pH 7.4", "value": "considerably reduced"}, {"measurement": "ion current blockage (block)", "setting": "gpPorA; [1]", "value": 100, "unit": "%"}, {"measurement": "ion current blockages", "setting": "gpPorA; 0.5 μM, cis, pH 7.4, 0.15 M KCl, compared with pH 4.5", "value": "voltage-dependent well-defined ion current blockages"}, {"measurement": "ion current blockages", "setting": "gpPorA; 0.5 μM, cis, −5 mV, −10 mV and −15 mV, pH 4.5, citrate buffer, 0.15 M KCl", "value": "short-lived, less frequent ion current blockages"}, {"measurement": "pore state on peptide addition", "setting": "gpPorA; 0.5 μM, cis, −5 mV, 0.15 M KCl, pH 7.4", "value": "predominantly remained closed"}, {"measurement": "voltage dependence of kon and koff", "setting": "gpPorA; 0.5 μM, cis, −10 mV to −35 mV, 0.15 M KCl, pH 7.4", "value": "increased with the voltage"}, {"measurement": "ion current blockages", "setting": "gpPorA; 0.5 μM, cis, −20 mV and −25 mV, pH 4.5, citrate buffer, 0.15 M KCl", "value": "no prominent blockage events"}, {"measurement": "ion current blockage (block)", "setting": "gpPorA; [2]", "value": 100, "unit": "%"}, {"measurement": "voltage dependence of kon and koff", "setting": "gpPorA; [2]", "value": "an increase in the kon and koff"}, {"measurement": "τoff", "setting": "gpPorA; 0.5 μM, trans, +10 mV, 0.15 M KCl, 10 mM HEPES, pH 7.4, n = 3", "value": "35 ± 3", "unit": "ms"}, {"measurement": "ion current blockages against the electrophoretic pulling", "setting": "gpPorA; 0.5 μM, trans, negative voltages, 0.15 M KCl, pH 7.4", "value": "ion current blockages against the electrophoretic pulling was observed"}, {"measurement": "asymmetry in peptide binding/translocation between cis and trans sides", "setting": "gpPorA; 0.5 μM, 0.15 M KCl, pH 7.4", "value": "well-defined asymmetry"}, {"measurement": "ion current blockages", "setting": "gpPorA; 1 μM, cis, added after D9 to the same pores, 0.15 M KCl, pH 7.4", "value": "voltage-dependent intense blockage events"}, {"measurement": "τoff", "setting": "gpPorA; 100 μM, cis, −10 mV, 1 M KCl, 10 mM HEPES, pH 7.4, n = 3", "value": "0.14 ± 0.02", "unit": "ms"}, {"measurement": "ion current blockage (block)", "setting": "gpPorA; 100 μM, cis, −10 mV, 1 M KCl, pH 7.4", "value": "~70", "unit": "%"}, {"measurement": "ion current blockages", "setting": "gpPorA; 100 μM, cis, −20 mV, −30 mV and −50 mV, 1 M KCl, pH 7.4", "value": "less frequent to unresolved ion current blockages"}, {"measurement": "discrimination of R4 and R9 in competitive blocking", "setting": "gpPorA; cis, −20 mV and −25 mV, pH 7.4", "value": "discriminated based on τoff"}, {"measurement": "ion current blockages", "setting": "pPorA-C24", "value": "combination of strong and weak ion current blockages"}, {"measurement": "ion current blockages", "setting": "pPorA-A24; 0.5 μM, cis, −5 mV to −20 mV, 0.15 M KCl, pH 7.4", "value": "ion current blockages exclusively at negative voltages"}, {"measurement": "binding affinity", "setting": "pPorA-A24; directly formed pPorA compared to self-assembled gpPorA", "value": "less affinity"}]}, {"substance": "nonaaspartate [D9]", "values": [{"measurement": "ion current blockages", "setting": "gpPorA; 100 μM, cis, different peptide concentrations and voltages, 0.15 M KCl, pH 7.4", "value": "did not produce any ion current blockages"}, {"measurement": "ion current blockages", "setting": "pPorA-K24; 0.5 μM", "value": "did not produce defined ion current blockages"}, {"measurement": "ion current blockages", "setting": "pPorA-K24; 10 μM, +50 mV", "value": "very short, less frequent ion current blockage"}, {"measurement": "ion current blockages", "setting": "pPorA-K24; 10 μM, negative voltages", "value": "no ion current blockages were observed"}, {"measurement": "binding affinity", "setting": "pPorA-K24; compared with R9 binding to cation-selective gpPorA (C24)", "value": "weak D9 peptide binding"}]}]}
